Test results taken from article PMC9948766 (Science translational medicine, 2022).
Like-named read-outs stand apart in the source and are kept apart here.

What was measured:
[1] = system: mouse models of myocardial infarction; settings: cited from earlier work
[2] = Pharmacokinetics and biodistribution of ^125I-RLX after intraarticular injection; set-up: species or system Sprague Dawley rats; settings: rat, in vivo
[3] = humans, intravenous injection; cited from earlier work
[4] = cited from earlier work
[5] = system: atraumatic rat model of shoulder arthrofibrosis; assay: Histological assessment of rat shoulder joints; assay type: in vivo, Sprague Dawley rats
Procedure, shortened: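 Female Sprague Dawley rats with contracted shoulders receiving intraarticular doses (repeated 2 μg/kg injections or saline; or single 10 μg/kg microparticles or unloaded particles at equivalent PLGA mass) from remobilization. Joints fixed and decalcified at 14 or 56 days; coronal sections stained with H&E, Masson's Trichrome, Safranin O. Immune activation scored on H&E; axillary pouch thickness measured; n=5; mean ± STDev; ANOVA.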

[6] = Circular dichroism of RLX secondary structure; assay type: physicochemical

CL [2]: 20.6 (15.1, 31.8) (mL/kg)·hr
average plasma exposure, Cavg [2]: 2.05 ng/mL/h
clearance at the time of dose re-administration [2]: > 99%
maximum plasma exposure, Cmax [2]: 16 ng/mL
t1/2-α [2]: 0.954 (0.852, 1.15) h
t1/2-α (effective synovial half-life) [2]: 0.305 (0.280, 0.346) h
inflammatory infiltrate, histological scoring ([5]; 14 days post-treatment, n=5): negligible inflammation
inflammatory infiltrate, histological scoring ([5]; 56 days post-treatment, n=5): negligible inflammation
Substance: human relaxin-2 [RLX]
bioactive average plasma exposure concentration, Cavg [1]: 20 to 40 ng/mL
half-life [3]: 1.6 h
toxicological profile ([4]; acute heart failure, 30 μg/kg/day continuous IV infusion over 48 hr): favorable toxicological profile
toxicological profile ([4]; induction of labor, 75μg/kg/day continuous IV infusion over 24 hr): favorable toxicological profile
joint architecture ([5]; 56 days after remobilization, H&E, Masson's Trichrome): restored delineation of the humeral head and glenoid surface, absence of fibrotic adhesions
synovial membrane thickness in the axillary pouch ([5]; 56 days, n=5): restoration to baseline values
alpha helical structure (CD) after encapsulation processing ([6]; after organic solvents, mechanical and thermal forces of encapsulation): maintenance of the alpha helical structure
alpha helical structure (CD, negative peaks at 208 and 222 nm) after extended incubation ([6]; long-term incubation at 37 °C): maintenance of the alpha helical structure
